Read-outs that look alike come from different tables or passages of the source.
Key:
[1] = cited from earlier work
[2] = type: in vivo, human; conditions: for Exposure of metabolite higher compared with normal renal function: single 400-mg dose of ribociclib; for Increase in AUCinf compared with normal renal function / Increase in Cmax compared with normal renal function: single 400-mg dose
[3] = Subgroup analysis for letrozole PK by renal function; type: in vivo, human; conditions: X2107 and MONALEESA-7, no moderate RI available, data on file
non-cancer subjects = experiment: Study A2116: safety; type: in vivo, human; conditions: single 400-mg dose
How it was run: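 Phase I, open-label, multicenter, parallel-group, two-part study. Single oral 400-mg dose in non-cancer subjects with varying renal impairment vs matched normal-function subjects. Part I enrolled normal function, severe RI and ESRD not on dialysis.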

[4] = cited from earlier work; remark: listed apart in the source
[5] = cited from earlier work; remark: listed apart in the source
[6] = system: patients with advanced breast cancer; experiment: Patient subgroup safety analysis by renal function; type: in vivo, human; conditions: for AEs leading to discontinuations / Dose modifications owing to renal toxicity / Incidence of thrombocytopenia / On-treatment deaths / QT interval prolongation events: ribociclib group
How it was run: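 Safety by renal function group in X2107, MONALEESA-2, MONALEESA-3 and MONALEESA-7 (NSAI only). Starting dose 600 mg, 3 weeks on/1 week off. Drug-related AEs were managed by reducing to 400 or 200 mg. Patients with severe RI were excluded from these studies.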

[7] = pharmacokinetic data; cited from earlier work
[8] = baseline eGFR as a continuous covariate; patients; cited from earlier work
plasma protein = conditions: cited from earlier work
[9] = system: patients with advanced breast cancer; experiment: Patient subgroup efficacy analysis; type: in vivo, human; conditions: for PFS HR (95% CI) RIB vs PBO: Cox proportional-hazards model stratified by study; for Median PFS (95% CI): Kaplan–Meier, local investigator's assessment
How it was run: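 Pooled data: MONALEESA-2 (full analysis set), MONALEESA-3 (first-line patients) and MONALEESA-7 (NSAI only). Starting dose 600 mg, 3 weeks on/1 week off. Severe RI was excluded. PFS by local investigator assessment. Median PFS by Kaplan–Meier; hazard ratio from a Cox proportional-hazards model stratified by study.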

[10] = cited from earlier work; remark: listed apart in the source

Compound: CNC(=O)c1cc2cnc(Nc3ccc(N4CCNCC4)cn3)nc2n1C1CCCC1 [LEQ803]
- Contribution to the pharmacological activity in vivo [1]: no clinically relevant contribution to the pharmacological activity in vivo
- Exposure of metabolite higher compared with normal renal function ([2]; mild RI): 32%
- Exposure of metabolite higher compared with normal renal function ([2]; moderate RI): 47%
- Exposure of metabolite higher compared with normal renal function ([2]; severe RI): 80%

Compound: N#Cc1ccc(C(c2ccc(C#N)cc2)n2cncn2)cc1 [letrozole]
- PK between normal renal function and mild RI [3]: comparable PK

Compound: CN(C)C(=O)c1cc2cnc(Nc3ccc(N4CCNCC4)cn3)nc2n1C1CCCC1 [ribociclib]
- Subjects with at least one AE (non-cancer subjects; all cohorts): 31.6%
- Subjects with treatment-related AEs (non-cancer subjects; all cohorts): 15.8%
- Changes from baseline in hematology, chemistry, vital signs, or electrocardiograms (non-cancer subjects; any of the cohorts): No clinically meaningful changes from baseline
- Exposure compared with subjects with normal hepatic function ([4]; mild hepatic impairment): similar
- Increase in exposure compared with normal hepatic function ([4]; moderate and severe HI): approximately 30%
- Maximal increase in exposure ([4]; severe HI): 1.3 fold
- Intestinal excretion [5]: ~8%
- Renal excretion [5]: around 7%
- Contribution of renal clearance, share of overall elimination routes ([5]; human absorption, distribution, metabolism, and excretion study): 7%
- Hepatic elimination, share of overall pathways ([5]; in humans): 84%
- Ae0-144h Geo-mean (amount excreted into the urine from time 0 to 144 h) ([2]; ESRD, N = 3, single oral dose of ribociclib at 400 mg, Part I and II): 8.11 mg
- Renal clearance as share of the apparent clearance ([2]; Study A2116): around 5%
- Increase in AUCinf compared with normal renal function ([2]; mild RI): 62%
- Increase in Cmax compared with normal renal function ([2]; mild RI): 80%
- Increase in AUCinf compared with normal renal function ([2]; moderate RI): 94%
- Increase in Cmax compared with normal renal function ([2]; moderate RI): 79%
- Increase in AUCinf compared with normal renal function ([2]; severe RI): 167%
- Increase in Cmax compared with normal renal function ([2]; severe RI): 130%
- Median time to the first dose reduction ([6]; across renal function cohorts, patients with dose reductions): 12.0–12.9 weeks
- AEs of torsade de pointes ([6]; patients with ABC): No AEs of torsade de pointes were reported
- Median time to first occurrence of QTcF value > 480 ms and an increase from baseline of >60 ms ([6]; patients with ABC): 15 days
- AEs leading to discontinuations ([6]; mild RI): 16.0%
- Dose modifications owing to renal toxicity ([6]; mild RI): 2.5%
- Incidence of thrombocytopenia ([6]; mild RI): 11.0%
- On-treatment deaths ([6]; mild RI): 1.3%
- QT interval prolongation events ([6]; mild RI): 10.3%
- AEs leading to discontinuations ([6]; moderate RI): 25.4%
- Dose modifications owing to renal toxicity ([6]; moderate RI): 3.8%
- Incidence of thrombocytopenia ([6]; moderate RI): 13.8%
- On-treatment deaths ([6]; moderate RI): 5.4%
- QT interval prolongation events ([6]; moderate RI): 10.0%
- AEs leading to discontinuations ([6]; normal function): 10.1%
- Dose modifications owing to renal toxicity ([6]; normal renal function): 0.7%
- Incidence of thrombocytopenia ([6]; normal renal function): 7.0%
- On-treatment deaths ([6]; normal renal function): 1.4%
- QT interval prolongation events ([6]; normal renal function): 6.4%
- Drug–drug interactions with NSAIs (letrozole and anastrozole) or fulvestrant [7]: no drug–drug interactions
- Effect of RI on PK in covariate analysis [8]: not affected by RI
- Protein binding (plasma protein): 70%
- PFS HR (95% CI) RIB vs PBO ([9]; mild renal impairment): 0.57
- Median PFS (95% CI) ([9]; mild renal impairment): 24.8 months
- PFS HR (95% CI) RIB vs PBO ([9]; moderate renal impairment): 0.64
- Median PFS (95% CI) ([9]; moderate renal impairment): 22.2 months
- PFS HR (95% CI) RIB vs PBO ([9]; normal renal function): 0.58
- Median PFS (95% CI) ([9]; normal renal function): 23.8 months
- Mean effective half-life ([10]; at 600 mg): 33 to 54 h
- Oral clearance in patients with cancer versus non-cancer subjects [10]: generally lower oral clearance
- Dose proportionality of exposure ([10]; dose range of 50–1200 mg): slightly over-proportional increases in exposure
- Time to maximum observed plasma drug concentration ([10]; previous PK analyses): 1 to 5 h
